Screening results (PubChem BioAssay)
DDE Tn6 FP inh: DD(E)-Tn6 binding inhibition, primary FP screen; Fibrin DD(E) TRITC-Tn6 fluorescence polarization displacement; inhibition, % at 8.3 µM; hit rate 0.21% among 370,000;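 active means inhibition above a per-campaign cutoff: mean of compounds within control limits plus 3 SD, cut at about 15% in these data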;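 further: 0% = median of all compound wells on the plate and 100% = blocking peptide control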
PLC-beta3 inh: blocks human PLC-beta3 enzyme activity. hit rate 0.18% among 370,000. Purified PLC-beta3, fluorogenic substrate, fluorescence. inhibition, % at 12.2 µM. Q01970; in the data active means inhibition above about 11%;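 further: 0% = median of compound wells on plate and 100% = full blocker control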
PLC-gamma1 inh: blocks human PLC-gamma1 enzyme activity; hit rate 0.84% among 370,000; inhibition, % at 12.2 µM; purified PLC-gamma1, fluorogenic substrate, fluorescence; P19174; AID 720700
FID counter: displaces DNA intercalator in HCV helicase counter-screen. DNA fluorescent intercalator displacement, fluorescence. hit rate 0.17% among 290,000. AID 1845. inhibition, % at 7.9 µM; in the data active means inhibition above about 37%;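 further: 0% = vehicle and 100% = reference compound; higher means more ethidium bromide displaced from hairpin DNA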
Tn7 DDE FP: inhibitors of Tn7 peptide binding to human fibrin DD(E); P02675; FP displacement of FITC-Tn7 peptide from fibrin DD(E); 0% = median of compound wells per plate; inhibition, % at 8.3 µM; hit rate 0.13% among 370,000; AID 720508;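 active means inhibition above the mean of compounds falling within the control limits plus 3 SD of them, cut at about 14% in these data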;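 further: 0% = plate median of compound wells and 100% = 10 µM Aha-Tn7 peptide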
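assay system = human clot-derived fibrin DD(E) complex | quantity = Fibrin-DD(E) at 2 µM final | timing = 10 min preincubation, 3 h with tracer, room temperature | signal = fluorescence polarization | measure = percent inhibition | benchmarks = high control wells with 10 µM unlabelled Aha-Tn7 peptide (full inhibition) | replicates = singlicate testing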
PLCg1 ctr: inhibits human PLC-gamma1 in PLC-beta3 counter-screen; shares compounds with PLC-gamma1 inh; purified PLC-gamma1, fluorogenic substrate, fluorescence; inhibition, % at 12.3 µM; hit rate 3.1% among 3,300; AID 743258
PLCbeta3 conf: confirmation of human PLC-beta3 inhibitors. shares compounds with PLC-gamma1 inh. purified PLC-beta3, fluorogenic substrate fluorescence. inhibition, % at 12.3 µM. hit rate 1% among 3,300. AID 743261; in the data active means inhibition above about 11%
Starred values were filed as active, the others as inactive; · = no result given. In the library only some 1.4% were active in any assay of this set; here they are far more common. Unless noted, no stated cut-off is given here; in the data, active means inhibition above about 9.5%; inactive means the rest.

SMILES	DDE Tn6 FP inh	PLC-beta3 inh	PLC-gamma1 inh	FID counter	Tn7 DDE FP	PLCg1 ctr	PLCbeta3 conf
CC(C)OC(=O)Cn1nnc(-c2ccccc2)n1	5	2	-1	-13	10	·	·
COc1cccc(C2=NOC(C(=O)NCc3cccnc3)C2)c1 (configuration not stated)	4	-4	0	-4	8	·	·
COc1cccc(C(=O)Nc2cccc3ccccc23)c1	-7	3	15*	-7	6	3	2
CCOC(=O)Nc1ccc(OC)c([N+](=O)[O-])c1	-1	1	2	-3	6	·	·
COCCSc1ccccc1C(=O)Nc1nncs1	-3	4	10*	0	0	-1	1
C=CCN1C(=O)C(O)=C(C(C)=O)C1c1ccccc1F (configuration not stated)	4	-2	-1	2	4	·	·
CC(NC(=O)N1CCOCC1)c1ccccc1 (configuration not stated)	6	-6	0	-3	5	·	·
Cc1cc(C)cc(C(=O)NC(CC(N)=O)c2ccc(NCCN3CCOCC3)c([N+](=O)[O-])c2)c1 (configuration not stated)	-4	6	3	-2	-4	·	·
O=c1ccnc2n1COCS2	-2	0	12*	1	-1	-5	-1
COc1ccc(NC(=O)/C(=C\c2cccs2)NC(=O)c2ccco2)cc1	2	4	5	-3	-3	·	·
Cc1ccc(OCCn2c(CCNC(=O)C3CCCCCC3)nc3ccccc32)cc1	-4	12*	17*	·	-1	9.6*	6
O=C(Nc1ccc(F)cc1)Nc1nnc(COc2ccccc2F)s1	-10	6	11*	2	-9	-5	-4
Cc1cc(C)n(-c2nc3c(c(=O)[nH]c(=O)n3C)n2C(C)C)n1	0	14*	5	-4	1	-6	-3
Cc1onc(-c2ccccc2)c1C(=O)NC(=S)NNC(=O)c1cccnc1	-1	5	10*	-7	-3	-2	-1
O=C(COc1c(Br)cc(Br)c2cccnc12)Nc1ccccc1F	-7	1	0	-6	2	·	·
Clc1ccccc1COc1ccc(/C=N/n2cnnc2)cc1	0	4	1	-15	-2	·	·
Cc1ccc(C(NC(=O)N2CC(C)OC(C)C2)C(Cl)Cl)cc1F (configuration not stated)	-2	13*	7	-1	-2	-1	4
C[N+]1([O-])[C@@H]2Cc3cc4c(cc3[C@@H]1Cc1cc3c(cc12)OCO3)OCO4 (some centres not stated)	2	12*	1	·	-4	-2	-4
COc1ccc(S(=O)(=O)NCC2CCC(C(=O)NCc3ccc(F)cc3)CC2)cc1 (configuration not stated)	3	-6	1	-23	0	·	·
NS(=O)(=O)c1cccc(NC(=O)COC(=O)CC2Sc3ccccc3NC2=O)c1 (configuration not stated)	-2	4	4	·	-12	·	·
CCC(CC)C(=O)Nc1cccc(C(=O)Nc2ccc(S(N)(=O)=O)cc2)c1	-3	0	2	1	0	·	·
COC(=O)NNC(=O)C12CC3CC(CC(C3)C1)C2	-2	5	14*	-4	-4	-6	-3
O=C(NCc1ccccn1)C1CCN(Cc2cnn(-c3ccccc3)c2-n2cccc2)CC1	5	1	1	1	-5	·	·
CCOc1ccc(/C=C/c2c([N+](=O)[O-])c(=O)n(C)c(=O)n2C)cc1	4	4	11*	6	3	2	2
Cc1cnc(C(=O)OCC(=O)NCc2ccc3c(c2)OCO3)cn1	4	11*	3	2	0	-3	-4
SMILES	DDE Tn6 FP inh	PLC-beta3 inh	PLC-gamma1 inh	FID counter	Tn7 DDE FP	PLCg1 ctr	PLCbeta3 conf
C(=C\c1ccccc1)/C=N/n1cnnc1	0	-2	10*	-2	0	8	4
Nc1cc(=O)[nH]c(SCc2cccc(Cl)c2)n1	-1	10	10*	-2	-7	2	3
Cc1ccc2c(c1)N(CCC(=O)NC1CC1)C(=O)C(C)O2 (configuration not stated)	2	12*	6	-3	3	-3	-6
CC(=O)Oc1ccc(N(C(C)=O)S(=O)(=O)c2cccs2)cc1	-6	0	0	-5	0	·	·
C/C(Cl)=C/Cn1c(NCCCn2ccnc2)nc2c1c(=O)[nH]c(=O)n2C	-5	2	-1	-2	0	·	·
CN1C(=O)c2cc(NC(=O)Nc3ccccc3F)ccc2OC[C@H]2O[C@@H](CC(=O)NCc3ccc(-c4ccccc4)cc3)CC[C@@H]21	-1	10	12*	·	-5	13*	12*
O=C(O)CC1(CC(=O)Nc2ccc(F)cc2F)CCCCC1	3	-8	-3	-2	3	·	·
COc1cccc(NC(=O)c2ccc(CN3CCc4ccccc4C3)cc2)c1	1	-7	0	4	8	·	·
CN(c1cccnc1)c1ccc(NC(=O)CCc2c[nH]c3ccccc23)cc1Br	-7	-23	-16	·	2	·	·
Cc1cccc(CCNC(=O)C2CCCN(S(=O)(=O)c3cccc4nsnc34)C2)c1 (configuration not stated)	10	9	17*	-4	0	-2	1
CN(Cc1ccccc1)C(=O)COC(=O)COc1ccc(Cl)cc1	-2	-1	4	·	11	·	·
O=C(O)CCCN1C(=O)C2C3CCC(C3)C2C1=O (configuration not stated)	-3	7	12*	·	-5	-3	1
Clc1nc(Cl)nc(N(c2ccccc2)c2ccccc2)n1	5	6	9.6*	4	-10	-5	0
O=S(=O)(N/N=C\c1cccnc1)c1ccccc1	4	3	0	4	-4	·	·
Cc1cc(C)c(S(=O)(=O)/N=C2\C=C(Nc3ccc(C(=O)O)cc3)C(=O)c3ccccc32)c(C)c1	0	-4	4	2	-2	·	·
O=C(NCCCNC(=O)c1ccc(F)cc1)c1ccc(F)cc1	-8	-3	-1	0	7	·	·
COc1ccc(N2C(=O)CCC(C(=O)NCc3cccnc3)C2c2ccc(OC)c(OC)c2)cc1 (configuration not stated)	-5	2	1	-3	8	·	·
COc1ccc(CCNC(=O)CCNS(=O)(=O)c2cccc3nsnc23)cc1OC	5	2	11*	-7	-3	-4	-4
CCOc1cc(C(=O)N2CCN=C2SC)cc(OCC)c1OCC	2	-1	3	-13	-5	·	·
CCOC(=O)Cn1nnc(-c2ccccc2)n1	-7	14*	3	-3	6	-2	2
